Measurements reported in ChEMBL document CHEMBL4689842, “EUbOPEN Chemogenomics Library wave 1” (2021).

What was measured:
Assay type in all cases: toxicity, cell-based
[1] = system: U2OS; assay: Multiplex assay against U2OS; details: human
Method in brief: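 Cells were classed with CellPathfinder machine-learning gating, first as Hoechst high-intensity objects or normal cells, then (normal cells) as healthy, pyknosed or fragmented nuclei, and finally (pyknosed cells) as mitotic or apoptotic. Staining of live cells at seeding used Hoechst33342, BioTracker Green Microtubule Cytoskeleton Dye, MitoTracker Red and Annexin V Alexa Fluor 680, with imaging on a CQ1 microscope at 37°C and 5% CO2 after compound addition. Tubulin, mitochondrial-mass and membrane-permeability phenotypes are per cents of healthy-nucleus cells.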

[2] = system: HEK-293T; assay: Incucyte cell viability with HEK293T; details: human, 10 µM, compound concentration 10 uM; note: filed as whole numbers so only -1 and 0 and 1 occur
[3] = system: U2OS; assay: Incucyte cell viability with U2OS; details: human, 10 µM, compound concentration 10 uM; note: filed as whole numbers so only -1 and 0 and 1 occur
[4] = 12 h, 1 µM, compound concentration 1 uM, replicate 1
[5] = 12 h, 1 µM, compound concentration 1 uM, replicate 2
[6] = 12 h, 10 µM, compound concentration 10 uM, replicate 1
[7] = 12 h, 10 µM, compound concentration 10 uM, replicate 2
[8] = 24 h, 1 µM, compound concentration 1 uM, replicate 1
[9] = 24 h, 1 µM, compound concentration 1 uM, replicate 2
[10] = 24 h, 10 µM, compound concentration 10 uM, replicate 1
[11] = 24 h, 10 µM, compound concentration 10 uM, replicate 2
[12] = 48 h, 1 µM, compound concentration 1 uM, replicate 1
[13] = 48 h, 1 µM, compound concentration 1 uM, replicate 2
[14] = 48 h, 10 µM, compound concentration 10 uM, replicate 1
[15] = 48 h, 10 µM, compound concentration 10 uM, replicate 2
[16] = 0 h, replicate number 1, timepoint 0 hours

## CNc1oc(-c2cccc3ccccc23)nc1C#N
[1]; [4]
  Population Apoptotic (%): 36%
  Population Fragmented Nuclei (%): 22%
  Population Healthy Nuclei (%): 67%
  Population Hoechst High Intensity Objects (%): 16%
  Population Membrane Permeable-Phenotype (%): 10%
  Population Mitochondria Different-Phenotype (%): 9%
  Population Mitotic Cells (%): 63%
  Population Normal (%): 83%
  Population Pyknosed Nuclei (%): 10%
  Population Tubulin-Different-Phenotype (%): 8%
  Total Cell Count: 113
[1]; [5]
  Population Apoptotic (%): 0%
  Population Fragmented Nuclei (%): 29%
  Population Hoechst High Intensity Objects (%): 15%
  Population Membrane Permeable-Phenotype (%): 3%
  Population Mitochondria Different-Phenotype (%): 11%
  Population Mitotic Cells (%): 100%
  Population Normal (%): 84%
  Population Pyknosed Nuclei (%): 2%
  Population Tubulin-Different-Phenotype (%): 7%
  Total Cell Count: 100
[1]; [6]
  Population Apoptotic (%): 86%
  Population Fragmented Nuclei (%): 49%
  Population Healthy Nuclei (%): 18%
  Population Hoechst High Intensity Objects (%): 44%
  Population Membrane Permeable-Phenotype (%): 3%
  Population Mitochondria Different-Phenotype (%): 11%
  Population Mitotic Cells (%): 13%
  Population Normal (%): 55%
  Population Pyknosed Nuclei (%): 32%
  Population Tubulin-Different-Phenotype (%): 15%
  Total Cell Count: 259
[1]; [7]
  Population Apoptotic (%): 80%
  Population Fragmented Nuclei (%): 55%
  Population Healthy Nuclei (%): 16%
  Population Hoechst High Intensity Objects (%): 46%
  Population Membrane Permeable-Phenotype (%): 1%
  Population Mitochondria Different-Phenotype (%): 3%
  Population Mitotic Cells (%): 19%
  Population Normal (%): 53%
  Population Pyknosed Nuclei (%): 28%
  Population Tubulin-Different-Phenotype (%): 24%
  Total Cell Count: 92
[1]; [8]
  Population Apoptotic (%): 53%
  Population Fragmented Nuclei (%): 18%
  Population Healthy Nuclei (%): 75%
  Population Hoechst High Intensity Objects (%): 17%
  Population Membrane Permeable-Phenotype (%): 2%
  Population Mitochondria Different-Phenotype (%): 3%
  Population Mitotic Cells (%): 46%
  Population Normal (%): 82%
  Population Pyknosed Nuclei (%): 5%
  Population Tubulin-Different-Phenotype (%): 6%
  Total Cell Count: 119
[1]; [9]
  Population Apoptotic (%): 25%
  Population Fragmented Nuclei (%): 28%
  Population Healthy Nuclei (%): 67%
  Population Hoechst High Intensity Objects (%): 6%
  Population Membrane Permeable-Phenotype (%): 1%
  Population Mitochondria Different-Phenotype (%): 10%
  Population Mitotic Cells (%): 75%
  Population Normal (%): 93%
  Population Pyknosed Nuclei (%): 3%
  Population Tubulin-Different-Phenotype (%): 21%
  Total Cell Count: 113
[1]; [10]
  Population Apoptotic (%): 86%
  Population Fragmented Nuclei (%): 50%
  Population Healthy Nuclei (%): 17%
  Population Hoechst High Intensity Objects (%): 43%
  Population Membrane Permeable-Phenotype (%): 3%
  Population Mitochondria Different-Phenotype (%): 15%
  Population Mitotic Cells (%): 13%
  Population Normal (%): 56%
  Population Pyknosed Nuclei (%): 32%
  Population Tubulin-Different-Phenotype (%): 14%
  Total Cell Count: 352
[1]; [11]
  Population Apoptotic (%): 81%
  Population Fragmented Nuclei (%): 57%
  Population Healthy Nuclei (%): 16%
  Population Hoechst High Intensity Objects (%): 44%
  Population Mitochondria Different-Phenotype (%): 3%
  Population Mitotic Cells (%): 18%
  Population Normal (%): 55%
  Population Pyknosed Nuclei (%): 25%
  Population Tubulin-Different-Phenotype (%): 26%
  Total Cell Count: 116
[1]; [12]
  Population Apoptotic (%): 56%
  Population Fragmented Nuclei (%): 16%
  Population Healthy Nuclei (%): 79%
  Population Hoechst High Intensity Objects (%): 14%
  Population Mitochondria Different-Phenotype (%): 7%
  Population Mitotic Cells (%): 43%
  Population Normal (%): 85%
  Population Pyknosed Nuclei (%): 3%
  Population Tubulin-Different-Phenotype (%): 8%
  Total Cell Count: 243
[1]; [13]
  Population Apoptotic (%): 0%
  Population Fragmented Nuclei (%): 29%
  Population Healthy Nuclei (%): 68%
  Population Hoechst High Intensity Objects (%): 10%
  Population Membrane Permeable-Phenotype (%): 1%
  Population Mitochondria Different-Phenotype (%): 8%
  Population Mitotic Cells (%): 100%
  Population Normal (%): 89%
  Population Pyknosed Nuclei (%): 2%
  Population Tubulin-Different-Phenotype (%): 19%
  Total Cell Count: 155
[1]; [14]
  Population Apoptotic (%): 87%
  Population Fragmented Nuclei (%): 53%
  Population Healthy Nuclei (%): 18%
  Population Hoechst High Intensity Objects (%): 43%
  Population Membrane Permeable-Phenotype (%): 3%
  Population Mitochondria Different-Phenotype (%): 12%
  Population Mitotic Cells (%): 12%
  Population Normal (%): 56%
  Population Pyknosed Nuclei (%): 27%
  Population Tubulin-Different-Phenotype (%): 17%
  Total Cell Count: 525
[1]; [15]
  Population Apoptotic (%): 81%
  Population Fragmented Nuclei (%): 57%
  Population Healthy Nuclei (%): 14%
  Population Mitochondria Different-Phenotype (%): 5%
  Population Mitotic Cells (%): 18%
  Population Tubulin-Different-Phenotype (%): 26%
  Total Cell Count: 168
[2]; [16]
  Growth Rate: 0
[2]; 12 h, replicate number 1, timepoint 12 hours
  Growth Rate: 1
[2]; 18 h, replicate number 1, timepoint 18 hours
  Growth Rate: 1
[2]; 24 h, replicate number 1, timepoint 24 hours
  Growth Rate: 1
[3]; [16]
  Growth Rate: 0
[3]; 18 h, replicate number 2, timepoint 18 hours
  Growth Rate: 1
[3]; 24 h, replicate number 2, timepoint 24 hours
  Growth Rate: 1
